Experimental data of several laboratories.
Lines come from different studies, so protocols differ. pEC50: −log10 of the molar value.
MTNR1A: Melatonin receptor type 1A (MTNR1A, Homo sapiens, UniProt P48039)
Glucagon receptor: Glucagon receptor (Mus musculus, UniProt Q61606)

Compound | target | assay | pEC50
C#CCOCCOCCOCCOc1ccc2c3c1C1CCCC1N3CCNC2 (racemic) | 5-hydroxytryptamine receptor 2C (HTR2C, Homo sapiens, UniProt P28335) | calcium signal, agonist, fluorescence | 6.19
Cc1cccnc1C(=O)Nc1ccc(N2C(=O)c3cccc(Cl)c3C2=O)c(Cl)c1 | Metabotropic glutamate receptor 1 (Grm1, Rattus norvegicus, UniProt P23385) | calcium signal, positive allosteric modulator | 6.44
COc1ccc2[nH]cc(CCNC(C)=O)c2c1I | MTNR1A | cAMP, agonist, TR-FRET | 6.64
Clc1sccc1CNc1cccc(-c2nnc[nH]2)c1 | MTNR1A | cAMP, agonist, luciferase | 5.03
CC[C@H](C)[C@H](NC(=O)[C@H](CO)NC(=O)[C@H](Cc1ccc(O)cc1)NC(=O)[C@H](CC(=O)O)NC(=O)[C@H](CO)NC(=O)[C@@H](NC(=O)[C@H](Cc1ccccc1)NC(=O)[C@@H](NC(=O)CNC(=O)[C@H](CCC(=O)O)NC(=O)[C@H](C)NC(=O)[C@@H](N)Cc1ccc(O)cc1)[C@@H](C)O)[C@@H](C)CC)C(=O)N[C@@H](C)C(=O)N[C@@H](CCSC)C(=O)N[C@@H](CC(=O)O)C(=O)N[C@@H](CCCCN)C(=O)N[C@H](C(=O)N[C@@H](CCCNC(=N)N)C(=O)N[C@@H](CCC(N)=O)C(=O)N[C@@H](CCC(N)=O)C(=O)N[C@@H](CC(=O)O)C(=O)N[C@@H](Cc1ccccc1)C(=O)N[C@H](C(=O)N[C@@H](CC(N)=O)C(=O)N[C@@H](Cc1c[nH]c2ccccc12)C(=O)N[C@@H](CC(C)C)C(=O)N[C@@H](CC(C)C)C(=O)N[C@@H](C)C(=O)N[C@@H](CCC(N)=O)C(=O)N[C@@H](CCCNC(=N)N)C(=O)NCC(=O)N[C@@H](CCCCN)C(=O)N[C@@H](CCCCN)C(=O)N[C@@H](CO)C(=O)N[C@@H](CC(=O)O)C(=O)N[C@@H](Cc1c[nH]c2ccccc12)C(=O)N[C@@H](CCCCN)C(=O)N[C@@H](Cc1c[nH]cn1)C(=O)N[C@@H](CC(N)=O)C(=O)N[C@H](C(=O)N[C@H](C(=O)N[C@@H](CCC(N)=O)C(=O)O)[C@@H](C)O)[C@@H](C)CC)C(C)C)[C@@H](C)CC | Glucagon receptor | reporter gene, agonist, luciferase | < 6.00
COc1cccc(CN2CCOc3ccc(OC)cc32)c1 | MTNR1A | cAMP, agonist, luciferase | 8.21
CC[C@H](C)[C@H](NC(=O)[C@H](Cc1ccccc1)NC(=O)[C@H](CCC(=O)O)NC(=O)[C@H](CCCCN)NC(=O)[C@H](C)NC(=O)[C@H](C)NC(=O)[C@H](CCC(N)=O)NC(=O)CNC(=O)[C@H](CCC(=O)O)NC(=O)[C@H](CC(C)C)NC(=O)[C@H](Cc1ccc(O)cc1)NC(=O)[C@H](CO)NC(=O)[C@H](CO)NC(=O)[C@@H](NC(=O)[C@H](CC(=O)O)NC(=O)[C@H](CO)NC(=O)[C@@H](NC(=O)[C@H](Cc1ccccc1)NC(=O)[C@@H](NC(=O)CNC(=O)[C@H](CCC(=O)O)NC(=O)[C@H](C)NC(=O)[C@@H](N)Cc1c[nH]cn1)[C@@H](C)O)[C@@H](C)O)C(C)C)C(=O)N[C@@H](C)C(=O)N[C@@H](Cc1c[nH]c2ccccc12)C(=O)N[C@@H](CC(C)C)C(=O)N[C@H](C(=O)N[C@@H](CCCCN)C(=O)NCC(=O)N[C@@H](CCCN=C(N)N)C(=O)NCC(=O)O)C(C)C | Glucagon receptor | reporter gene, agonist, luciferase | < 6.00
COc1ccc(CSc2nnc(C3CC3)[nH]2)cc1 | MTNR1A | cAMP, agonist, luciferase | 8.53
COCC(CNC(C)=O)c1cccc2ccc(OC)cc12 (stereo not drawn) | MTNR1A | cAMP, agonist, TR-FRET | 7.67
